Bioassay records as filed in PubChem BioAssay.
NLRP3 yeast inh: blocks the NALP3 inflammasome reconstituted in yeast; Yeast reconstituted NLRP3/ASC/caspase-1, beta-gal luminescence, 24 h; inhibition, % at 10 µM; hit rate 0.39% among 330,000;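 active = inhibition of 50% or more; inactive = inhibition below 50%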;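 also: plate controls were induced DMSO wells for no effect and uninduced yeast grown without galactose for full effect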
Calb FLC: C. albicans growth modulation with fluconazole. hit rate 0.57% among 300,000. C. albicans CaCi-2 + fluconazole, Alamar Blue growth, 48 h. AID 1979. growth inhibition, % (test concentration not listed);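 active = growth inhibition above about 58% in most replicates, limit read from the data, passing the limit was not always enough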;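 also: all wells also contain fluconazole at 8 µg/ml as a sub-toxic cotreatment; 0% = median of DMSO wells and 100% = median of geldanamycin control wells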
ALR inh: human ALR oxidase inhibition via reduced H2O2; hit rate 3.8% among 290,000; inhibition, % (concentration not given with the values); purified ALR, DTT oxidation, H2O2 HRP-luminol luminescence; AID 485317;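 active = mean replicate inhibition above about 79%, with every replicate also reaching it, limit read from the data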
Target sequence (P55789 whole entry, looked up): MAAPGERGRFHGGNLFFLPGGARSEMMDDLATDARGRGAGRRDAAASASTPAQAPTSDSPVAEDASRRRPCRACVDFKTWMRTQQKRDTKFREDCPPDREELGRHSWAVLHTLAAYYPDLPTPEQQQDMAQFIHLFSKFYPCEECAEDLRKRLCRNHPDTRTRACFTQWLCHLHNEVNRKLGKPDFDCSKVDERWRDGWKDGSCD
NALP1 inh: blocks the NALP1 inflammasome reconstituted in yeast; S. cerevisiae NALP1/ASC/caspase-1 growth, X-gal OD620, 72 h; inhibition, % at 10 µM; hit rate 0.61% among 280,000; in the data active = inhibition mostly above about 24%, no sharp cut-off; inactive = mostly below about 32%
ATG4B inhibitor: blocks human ATG4B protease cleavage of LC3 substrate; Q9Y4P1; ATG4B cleavage of LC3-PLA2, NBD-HPC fluorescence, 1 h; inhibition, % at 8.33 µM; hit rate 0.51% among 340,000; AID 504462; in the data active = inhibition above about 40%
Target sequence (Q9Y4P1 whole entry, looked up): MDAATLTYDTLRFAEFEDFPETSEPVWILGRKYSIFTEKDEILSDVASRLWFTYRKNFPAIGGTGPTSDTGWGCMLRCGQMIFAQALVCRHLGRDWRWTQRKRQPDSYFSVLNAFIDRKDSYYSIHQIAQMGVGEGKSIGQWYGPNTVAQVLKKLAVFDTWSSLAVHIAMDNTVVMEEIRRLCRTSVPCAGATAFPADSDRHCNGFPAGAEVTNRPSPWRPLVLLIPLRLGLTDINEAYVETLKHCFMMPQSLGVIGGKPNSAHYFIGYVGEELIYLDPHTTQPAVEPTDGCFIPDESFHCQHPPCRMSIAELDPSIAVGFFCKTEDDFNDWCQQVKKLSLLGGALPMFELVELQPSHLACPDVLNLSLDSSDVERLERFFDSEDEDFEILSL
UCH37 DUB inh: inhibitors of human deubiquitinating enzyme UCH37; purified proteasome/UCH37, Ub-AMC cleavage fluorescence; Q9Y5K5; hit rate 0.33% among 330,000; inhibition, % (no concentration beside the values); AID 588478;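 active = mean inhibition over replicate wells above about 20%, limit read from the data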;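 also: 0% = compound-free wells with enzyme and 100% = wells lacking proteasome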
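Test system – human UCH37 enzyme supplied as purified proteasome complex · Incubation – 30 min preincubation with enzyme, 25 min cleavage at room temperature · Detection – AMC fluorescence from Ub-AMC cleavage, excitation 355 nm, emission 460 nm · Benchmarks – no-proteasome wells (full inhibition) and compound-free wells (no inhibition)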
ATG4B confirm: confirmation of human ATG4B inhibitors. shares compounds with ATG4B inhibitor. ATG4B protease fluorescent substrate cleavage assay. inhibition, % at 8.33 µM. hit rate 92% among 320; in the data active = inhibition above about 39%
PLA2 ctr: inhibits human PLA2, flagging false ATG4B inhibitors | shares compounds with ATG4B inhibitor | purified PLA2, NBD-C6-HPC fluorescence, 45 min | inhibition, % at 8.33 µM | hit rate 66% among 1,600 | AID 588402; in the data active = inhibition above about 50%
* = called active by the depositor. In the library only some 4.8% were active in any assay of this set; here they are far more common.

What do the screens show for `CCN1/C(=C/C(C)=O)Sc2ccc(OC)cc21`?
NLRP3 yeast inh: -25; Calb FLC: 24; NALP1 inh: 12; ATG4B inhibitor: -11; UCH37 DUB inh: 14

Results for COC(=O)N/N=C/c1cn(Cc2ccc(Cl)cc2Cl)c2ccccc12 ?
NLRP3 yeast inh: 18; Calb FLC: 23; ALR inh: -2; NALP1 inh: 28; ATG4B inhibitor: 53*; PLA2 ctr: 61*

How did CC(C)c1ccccc1OCC(=O)NC1CCCc2ccccc21 (configuration not stated) do in these assays?
NLRP3 yeast inh: 16; Calb FLC: 0; ALR inh: -5; NALP1 inh: 10; ATG4B inhibitor: 48*; UCH37 DUB inh: 1; ATG4B confirm: 65*; PLA2 ctr: 45

How did C=CCOC(=O)C1=C(C)NC(SCC(=O)N(CC)CC)=C(C#N)C1c1ccccc1 (configuration not stated) do in these assays?
NLRP3 yeast inh: -5; Calb FLC: -1; ALR inh: 0; NALP1 inh: 0; ATG4B inhibitor: -6; UCH37 DUB inh: -8

How did O=[N+]([O-])c1cc(S(=O)(=O)Nc2cccc(Cl)c2)ccc1NN=Cc1ccc(N2CCOCC2)cc1 do in these assays?
UCH37 DUB inh: 12

How did CC(/C=C/c1ccco1)=NNC(=O)CNc1ccccc1C do in these assays?
UCH37 DUB inh: 5

Results for O=C(Nc1ccccc1-c1ccccc1)NC1CC2CCCC(C1)N2CCc1ccccc1 (configuration not stated) ?
NLRP3 yeast inh: 0; Calb FLC: -2; ALR inh: 1; NALP1 inh: 12; ATG4B inhibitor: 7; UCH37 DUB inh: 2

How did COC(=O)NNC(=O)COc1cc(C)c(Br)cc1C(C)C do in these assays?
NLRP3 yeast inh: 8; Calb FLC: -2; ALR inh: -4; NALP1 inh: 41; ATG4B inhibitor: 41*; UCH37 DUB inh: 4; PLA2 ctr: -14

Results for COC(=O)C(Sc1nc(C)cc(C)c1C#N)c1ccccc1 (configuration not stated) ?
NLRP3 yeast inh: 6; Calb FLC: 7; ALR inh: -5; NALP1 inh: 0; ATG4B inhibitor: 50*; UCH37 DUB inh: 1; PLA2 ctr: 56*

What do the screens show for `CCC(=NNC(N)=O)c1ccc(OC(F)F)cc1`?
UCH37 DUB inh: 3

How did Cc1cc([N+](=O)[O-])nn1CCCC(=O)Nc1cc(Oc2ccccc2)cc([N+](=O)[O-])c1 do in these assays?
NLRP3 yeast inh: 4; Calb FLC: -1; ALR inh: -11; NALP1 inh: 18; ATG4B inhibitor: 55*; UCH37 DUB inh: 5; PLA2 ctr: 58*

What do the screens show for `COc1ccc(NN=C(C#N)C(N)=O)cc1`?
UCH37 DUB inh: 14

How did COc1ccc(S(=O)(=O)N2CCCCC2)cc1NC(=S)Nc1cccc(Cl)c1C do in these assays?
NLRP3 yeast inh: 5; Calb FLC: 22; ALR inh: -4; NALP1 inh: 21; ATG4B inhibitor: 71*; UCH37 DUB inh: 2; PLA2 ctr: 73*

Results for COc1ccc(C(=O)Oc2c(CN3CCOCC3)cc(Cl)c3cccnc23)cc1OC ?
NLRP3 yeast inh: 25; Calb FLC: 1; ALR inh: -2; ATG4B inhibitor: -11; UCH37 DUB inh: 2

How did Cc1ccc(-c2nnc(SCC(=O)N3CCN(c4ccccc4)CC3)o2)cc1 do in these assays?
NLRP3 yeast inh: 9; Calb FLC: -5; ALR inh: -8; NALP1 inh: -5; ATG4B inhibitor: -5; UCH37 DUB inh: 1

How did COc1cc(/C=C/CN2CCC(Oc3ccc(C(=O)N4CCCC4)cc3)CC2)ccc1O do in these assays?
NLRP3 yeast inh: 3; Calb FLC: -12; NALP1 inh: 21; ATG4B inhibitor: 40*; UCH37 DUB inh: 1; PLA2 ctr: 50

How did C=CCn1c(SCC(=O)Nc2cc(Cl)ccc2C(=O)O)nc2sc(C)c(C)c2c1=O do in these assays?
NLRP3 yeast inh: 11; ALR inh: 5; ATG4B inhibitor: 61*; PLA2 ctr: 53*

What do the screens show for `CCCCn1c2ccccc2c2cc(CC(N)=O)ccc21`?
NLRP3 yeast inh: 17; Calb FLC: 6; ALR inh: -20; NALP1 inh: 2; ATG4B inhibitor: 62*; UCH37 DUB inh: 2; PLA2 ctr: 74*

How did Cn1c(COc2ccc(Br)cc2)nnc1SC1CCc2ccccc2C1=O (configuration not stated) do in these assays?
NLRP3 yeast inh: 24; Calb FLC: -1; ALR inh: -18; NALP1 inh: 6; ATG4B inhibitor: 50*; UCH37 DUB inh: 4; PLA2 ctr: 62*

How did CNC(=O)CSc1nnnn1-c1cc(C)ccc1C do in these assays?
NLRP3 yeast inh: 15; Calb FLC: 3; ALR inh: -5; NALP1 inh: 31; ATG4B inhibitor: -9; UCH37 DUB inh: 0

Results for Cc1ccc(SCCNC(=O)/C=C/c2ccccc2Cl)cc1 ?
NLRP3 yeast inh: 40; Calb FLC: 8; ALR inh: -5; NALP1 inh: 21; ATG4B inhibitor: 56*; UCH37 DUB inh: 7; PLA2 ctr: 66*

What do the screens show for `Cc1cc(N2C(=O)C(O)=C(C(=O)c3ccco3)C2c2cccc(O)c2)no1` (configuration not stated)?
NLRP3 yeast inh: 18; Calb FLC: 45; ALR inh: -4; NALP1 inh: 11; ATG4B inhibitor: -6; UCH37 DUB inh: 8

Results for CCOC(=O)c1ccc(NC(=O)NCc2ccccc2)cc1 ?
NLRP3 yeast inh: 7; Calb FLC: 3; ALR inh: -2; NALP1 inh: 19; ATG4B inhibitor: 49*; UCH37 DUB inh: 2; PLA2 ctr: 56*

What do the screens show for `COc1cccc(-c2ccc3ncnc(NCc4cccc(C)c4)c3c2)c1`?
NLRP3 yeast inh: 3; ALR inh: -2; ATG4B inhibitor: 40*; UCH37 DUB inh: 0; PLA2 ctr: 50

What do the screens show for `CON=CCC(=O)Nc1ccc(Cl)c(Cl)c1`?
UCH37 DUB inh: -4

Results for COc1ccc(NC(=O)NC[C@@H]2CC[C@@H](Cc3ccc(-c4ccccc4)cc3)O2)cc1 ?
ATG4B inhibitor: 40*; UCH37 DUB inh: 2; PLA2 ctr: 74*
